# According to ChEMBL document CHEMBL4689842, “EUbOPEN Chemogenomics Library wave 1” (2021):
# Test system: HEK-293T
# Experiment: Multiplex assay against HEK293T;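 on Population Tubulin-Different-Phenotype (%): share of the cells with healthy nuclei that show this phenotype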
# Assay type: toxicity, cell-based
# Settings: human
# Procedure, shortened: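 Imaging took place on a CQ1 microscope at 37°C and 5% CO2 once compound had been added to live cells stained at seeding with Hoechst33342, BioTracker Green Microtubule Cytoskeleton Dye, MitoTracker Red and Annexin V Alexa Fluor 680. CellPathfinder machine-learning gating classed cells as Hoechst high-intensity objects or normal cells, classed normal cells as having healthy, pyknosed or fragmented nuclei, and classed pyknosed cells as mitotic or apoptotic. Tubulin, mitochondrial-mass and membrane-permeability phenotypes are per cents of the healthy-nucleus cells.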
# [1] = 12 h, 1 µM, compound concentration 1 uM, replicate 1
# [2] = 12 h, 1 µM, compound concentration 1 uM, replicate 2
# [3] = 12 h, 10 µM, compound concentration 10 uM, replicate 1
# [4] = 12 h, 10 µM, compound concentration 10 uM, replicate 2
# [5] = 24 h, 1 µM, compound concentration 1 uM, replicate 1
# [6] = 24 h, 1 µM, compound concentration 1 uM, replicate 2
# [7] = 24 h, 10 µM, compound concentration 10 uM, replicate 1
# [8] = 24 h, 10 µM, compound concentration 10 uM, replicate 2
# [9] = 48 h, 1 µM, compound concentration 1 uM, replicate 1
# [10] = 48 h, 1 µM, compound concentration 1 uM, replicate 2
# [11] = 48 h, 10 µM, compound concentration 10 uM, replicate 1
# [12] = 48 h, 10 µM, compound concentration 10 uM, replicate 2
compound,measurement,setting,value
O=C1N/C(=N/c2ccccc2F)S/C1=C\c1ccc(C(=O)O)cc1,Population Apoptotic (%),[1],31%
same,Population Fragmented Nuclei (%),[1],14%
same,Population Healthy Nuclei (%),[1],38%
same,Population Hoechst High Intensity Objects (%),[1],14%
same,Population Membrane Permeable-Phenotype (%),[1],0%
same,Population Mitochondria Different-Phenotype (%),[1],70%
same,Population Mitotic Cells (%),[1],68%
same,Population Normal (%),[1],85%
same,Population Pyknosed Nuclei (%),[1],46%
same,Population Tubulin-Different-Phenotype (%),[1],21%
same,Total Cell Count,[1],182
same,Population Apoptotic (%),[2],8%
same,Population Fragmented Nuclei (%),[2],6%
same,Population Healthy Nuclei (%),[2],42%
same,Population Hoechst High Intensity Objects (%),[2],4%
same,Population Membrane Permeable-Phenotype (%),[2],6%
same,Population Mitochondria Different-Phenotype (%),[2],6%
same,Population Mitotic Cells (%),[2],91%
same,Population Normal (%),[2],95%
same,Population Pyknosed Nuclei (%),[2],50%
same,Population Tubulin-Different-Phenotype (%),[2],6%
same,Total Cell Count,[2],145
same,Population Apoptotic (%),[3],36%
same,Population Fragmented Nuclei (%),[3],10%
same,Population Healthy Nuclei (%),[3],38%
same,Population Hoechst High Intensity Objects (%),[3],14%
same,Population Membrane Permeable-Phenotype (%),[3],4%
same,Population Mitochondria Different-Phenotype (%),[3],63%
same,Population Mitotic Cells (%),[3],63%
same,Population Normal (%),[3],85%
same,Population Pyknosed Nuclei (%),[3],50%
same,Population Tubulin-Different-Phenotype (%),[3],33%
same,Total Cell Count,[3],203
same,Population Apoptotic (%),[4],10%
same,Population Fragmented Nuclei (%),[4],4%
same,Population Healthy Nuclei (%),[4],51%
same,Population Hoechst High Intensity Objects (%),[4],3%
same,Population Membrane Permeable-Phenotype (%),[4],5%
same,Population Mitochondria Different-Phenotype (%),[4],18%
same,Population Mitotic Cells (%),[4],89%
same,Population Normal (%),[4],96%
same,Population Pyknosed Nuclei (%),[4],43%
same,Population Tubulin-Different-Phenotype (%),[4],16%
same,Total Cell Count,[4],212
same,Population Apoptotic (%),[5],43%
same,Population Fragmented Nuclei (%),[5],16%
same,Population Healthy Nuclei (%),[5],38%
same,Population Hoechst High Intensity Objects (%),[5],12%
same,Population Membrane Permeable-Phenotype (%),[5],3%
same,Population Mitochondria Different-Phenotype (%),[5],46%
same,Population Mitotic Cells (%),[5],56%
same,Population Normal (%),[5],87%
same,Population Pyknosed Nuclei (%),[5],45%
same,Population Tubulin-Different-Phenotype (%),[5],24%
same,Total Cell Count,[5],185
same,Population Apoptotic (%),[6],8%
same,Population Fragmented Nuclei (%),[6],6%
same,Population Healthy Nuclei (%),[6],56%
same,Population Hoechst High Intensity Objects (%),[6],5%
same,Population Membrane Permeable-Phenotype (%),[6],12%
same,Population Mitochondria Different-Phenotype (%),[6],13%
same,Population Mitotic Cells (%),[6],91%
same,Population Normal (%),[6],94%
same,Population Pyknosed Nuclei (%),[6],36%
same,Population Tubulin-Different-Phenotype (%),[6],21%
same,Total Cell Count,[6],168
same,Population Apoptotic (%),[7],51%
same,Population Fragmented Nuclei (%),[7],13%
same,Population Healthy Nuclei (%),[7],46%
same,Population Hoechst High Intensity Objects (%),[7],16%
same,Population Membrane Permeable-Phenotype (%),[7],5%
same,Population Mitochondria Different-Phenotype (%),[7],48%
same,Population Mitotic Cells (%),[7],48%
same,Population Normal (%),[7],83%
same,Population Pyknosed Nuclei (%),[7],39%
same,Population Tubulin-Different-Phenotype (%),[7],26%
same,Total Cell Count,[7],236
same,Population Apoptotic (%),[8],13%
same,Population Fragmented Nuclei (%),[8],5%
same,Population Healthy Nuclei (%),[8],69%
same,Population Hoechst High Intensity Objects (%),[8],4%
same,Population Membrane Permeable-Phenotype (%),[8],8%
same,Population Mitochondria Different-Phenotype (%),[8],17%
same,Population Mitotic Cells (%),[8],86%
same,Population Normal (%),[8],96%
same,Population Pyknosed Nuclei (%),[8],25%
same,Population Tubulin-Different-Phenotype (%),[8],24%
same,Total Cell Count,[8],275
same,Population Apoptotic (%),[9],44%
same,Population Fragmented Nuclei (%),[9],20%
same,Population Healthy Nuclei (%),[9],43%
same,Population Hoechst High Intensity Objects (%),[9],16%
same,Population Membrane Permeable-Phenotype (%),[9],2%
same,Population Mitochondria Different-Phenotype (%),[9],27%
same,Population Mitotic Cells (%),[9],55%
same,Population Normal (%),[9],83%
same,Population Pyknosed Nuclei (%),[9],36%
same,Population Tubulin-Different-Phenotype (%),[9],26%
same,Total Cell Count,[9],254
same,Population Apoptotic (%),[10],14%
same,Population Fragmented Nuclei (%),[10],6%
same,Population Healthy Nuclei (%),[10],80%
same,Population Hoechst High Intensity Objects (%),[10],5%
same,Population Membrane Permeable-Phenotype (%),[10],11%
same,Population Mitochondria Different-Phenotype (%),[10],6%
same,Population Mitotic Cells (%),[10],85%
same,Population Normal (%),[10],94%
same,Population Pyknosed Nuclei (%),[10],12%
same,Population Tubulin-Different-Phenotype (%),[10],24%
same,Total Cell Count,[10],299
same,Population Apoptotic (%),[11],29%
same,Population Fragmented Nuclei (%),[11],18%
same,Population Healthy Nuclei (%),[11],45%
same,Population Hoechst High Intensity Objects (%),[11],11%
same,Population Membrane Permeable-Phenotype (%),[11],2%
same,Population Mitochondria Different-Phenotype (%),[11],19%
same,Population Mitotic Cells (%),[11],70%
same,Population Normal (%),[11],88%
same,Population Pyknosed Nuclei (%),[11],35%
same,Population Tubulin-Different-Phenotype (%),[11],21%
same,Total Cell Count,[11],279
same,Population Apoptotic (%),[12],6%
same,Population Fragmented Nuclei (%),[12],6%
same,Population Healthy Nuclei (%),[12],83%
same,Population Hoechst High Intensity Objects (%),[12],2%
same,Population Membrane Permeable-Phenotype (%),[12],3%
same,Population Mitochondria Different-Phenotype (%),[12],5%
same,Population Mitotic Cells (%),[12],94%
same,Population Normal (%),[12],97%
same,Population Pyknosed Nuclei (%),[12],9%
same,Population Tubulin-Different-Phenotype (%),[12],14%
same,Total Cell Count,[12],534
